Screening data as filed in PubChem.
This excerpt belongs to a sample that is enriched for hits.
UPR CHOP act = activators of apoptotic arm of unfolded protein response (CHOP); CHO-CHOP luciferase reporter, UPR activation, luminescence; percent of tunicamycin response over DMSO baseline; activation, % at 10 µM; hit rate 0.34% among 330,000;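 active = at 10 µM dose, activation of 40% or more, normalized to positive control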
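measured by = luciferase luminescence | assay system = CHO-CHOP cells, stable luciferase reporter of PERK-eIF2a-CHOP signalling | amount = 500 reporter cells seeded per well | timing = 6 h compound exposure at 37 °C after overnight seeding | controls = positive tunicamycin 10 µg/mL, negative DMSO alone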
T cruzi repl = blocks replication of Trypanosoma cruzi; T. cruzi beta-gal in NIH3T3, luminescence, 90 h; inhibition, % (test concentration not listed); hit rate 1.4% among 300,000;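 active = mean inhibition across valid replicates above about 55%, limit read from the data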;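 note: signal also drops with host cell toxicity which is not excluded here; higher percent means less beta-gal luminescence so fewer parasites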
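System – NIH/3T3 host cells with β-galactosidase reporter T. cruzi · Doses – single 50 nL compound addition per well in DMSO · Reagent – 5000 T. cruzi trypomastigotes/well · Medium – Low-serum DMEM with 2% FBS · Timing – ≥90 h infection period, 3 h prior cell attachment · Evaluation – parasite load inhibition, % · Technique – GalScreen luminescence, 60 min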
XBP1 UPR activ = adaptive UPR (XBP1) activation | CHO-XBP1 luciferase reporter, IRE1-XBP1 UPR activation, luminescence; percent of tunicamycin response, DMSO as zero | activation, % at 20 µM | hit rate 0.33% among 330,000;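 active = versus positive control, 20 µM dose yields 30% or more activation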
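Assay system: CHO-XBP1 luciferase reporter cells; Schedule: 6 h treatment, 37 °C; Detection: glow luminescence from Steady-Glo reagent; Benchmarks: high control tunicamycin 10 µg/mL final, low control DMSO vehicle only.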
Lmaj promast = reduces viability of Leishmania major promastigotes; resazurin fluorescence viability; inhibition, % at 10 µM; hit rate 9% among 200,000; AID 1063; in the data active = inhibition above about 50%;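 note: promastigotes grown with compound for 44 hours at 28 °C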
Dynein cargo inh = dynein cargo transport inhibition; 3617.4 mouse cells, GR-EGFP nuclear translocation imaging; test concentration mostly 20 µM; stimulated with dexamethasone, 1 µM; active compounds read low; z-score, hits read low; hit rate 0.47% among 220,000;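 active = plate z-score of nuclear minus cytoplasmic receptor signal below a set negative limit, without overly bright fluorescence or cell loss, cut at about -3.5 in these data, passing the limit was not always enough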;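 note: z-score of nuclear minus cytoplasmic ring GR-EGFP intensity difference per well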
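Buffer or medium – tet-free medium with charcoal-stripped serum · Signal – automated 10x imaging of fixed Hoechst-stained cells · Also added – dexamethasone agonist, 1.0 µM final, for 30 min · Incubation – induction 48 h, compound 1 h, agonist 30 min · Read-out – GR-EGFP nuclear translocation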
CHOP inhibitor = inhibitors of CHOP induction in ER stress response. CHO-K1 CHOP-promoter luciferase, tunicamycin-induced, 15-18 h. inhibition, % at 10 µM. hit rate 3.8% among 220,000;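 active = compounds that reduced the stress-induced luciferase reporter signal by more than about 70% of percent inhibition, limit read from the data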
Each line names hits and unclear results; the compound was inactive in the other large screens.

CCC(C)(C(=O)NC1CCCCC1)N(C(=O)Cc1cccs1)c1ccccc1 (stereo not drawn)	none
COc1cc(C(=O)NCCCNc2ccc([N+](=O)[O-])cc2)cc(OC)c1OC	Lmaj promast 77
CC1CCc2nc3sc4c(c3c(N)c2C1)CCCC4 (stereo not drawn)	Lmaj promast 91.8
COc1ccc(S(=O)(=O)N(C)C)cc1NCC(=O)Nc1ccc(Br)cc1F	Lmaj promast 57.0
CN(C)S(=O)(=O)c1cc(NC(=O)CSc2nn(-c3ccc(Cl)cc3)c(=S)s2)ccc1Cl	Lmaj promast 93
CCC(C)(CC(=O)Nc1nccs1)c1ccccc1 (stereo not drawn)	none (no result: Lmaj promast, Dynein cargo inh, CHOP inhibitor)
O=C(CC1C(=O)N(c2ccccc2)C(=S)N1c1ccccc1)c1ccc(Br)cc1 (stereo not drawn)	Lmaj promast 51
COc1ccccc1NC(=S)N1CCC(NC(=O)NC23CC4CC(CC(C4)C2)C3)CC1	Lmaj promast 97
CN(c1cccc(NC(=O)CSc2ccc(Cl)cc2)c1)S(C)(=O)=O	Lmaj promast 74
Cc1ccc(-c2c(C(=O)N(C)Cc3ccccc3)oc(=O)c3ccccc23)cc1	Lmaj promast 82
CCOc1cccc(OCCCCN2CCCCC2)c1	Lmaj promast 97
N#Cc1c(/N=C/c2ccco2)sc2c1CCC2	none
CC(C)COc1ccc(C(=O)Nc2ccc([N+](=O)[O-])cc2)cc1	none
Cc1ccccc1OCC(=O)Nc1ccc2c(c1)C(=O)N(CCC(=O)O)C2=O	none (no result: Lmaj promast, Dynein cargo inh, CHOP inhibitor)
CC(C)CC1NC(=O)N(CC(=O)Nc2cc(F)ccc2F)C1=O (stereo not drawn)	none (no result: T cruzi repl, Lmaj promast, Dynein cargo inh, CHOP inhibitor)
Cc1ccc(CNC(=O)C2CCC(=O)N(CCCN3CCOCC3)C2)cc1 (stereo not drawn)	none (no result: Lmaj promast, Dynein cargo inh, CHOP inhibitor)
CC/C(=N/Nc1ccccc1Cl)c1cnnc(-c2ccccc2)n1	none
Cc1cccc(NC(=S)N=Nc2c(O)n(CN3CCOCC3)c3ccccc23)c1C	Lmaj promast 96.1
Cc1cc(C)c(OCCCn2ccnc2)c(C)c1	none (no result: Lmaj promast, Dynein cargo inh, CHOP inhibitor)
COCCCNC(=S)N1CCN(C(=O)C(=O)Nc2ccc(C(=O)OC)cc2)CC1	none
Cc1ccc(C(=O)N2CCCC(CCC(=O)NCc3ccccc3F)C2)cn1 (stereo not drawn)	none (no result: Lmaj promast, Dynein cargo inh, CHOP inhibitor)
Cc1cccc(NS(=O)(=O)c2ccc(C)c(C(=O)NCc3ccncc3)c2)c1	none (no result: Lmaj promast, Dynein cargo inh, CHOP inhibitor)
CCOC(=O)Cc1csc(NC(=O)CSc2cc(Cl)ccc2Cl)n1	none
Cc1ccc(S(=O)(=O)N(Cc2ccccc2)c2ccccc2C(=O)NCc2cccnc2)cc1	Lmaj promast 64
c1ccc2c(NCC3CCCO3)nc(N3CCCCC3)nc2c1 (stereo not drawn)	Lmaj promast 67
COc1ccc(Cn2nnnc2C(c2cccnc2)N2CCN(c3ccc(O)cc3)CC2)cc1 (stereo not drawn)	Lmaj promast 94
O=C1N/C(=N\N=C\c2cccs2)SC1Cc1ccc(Cl)cc1 (stereo not drawn)	none
O=c1c2ccccc2ncn1Cc1ccc(Cl)c(Cl)c1	none (no result: Lmaj promast, Dynein cargo inh, CHOP inhibitor)
OC1(c2cccc(C(F)(F)F)c2)CCN(Cc2nc(-c3cnccn3)no2)CC1	Lmaj promast 78
O=C(CCCCCNc1nc(=S)[nH]c2ccccc12)NCCc1c[nH]c2ccccc12	none
O=C(COC(=O)c1ccc(Br)o1)Nc1ccc(N2CCOCC2)cc1	none (no result: T cruzi repl, Lmaj promast, Dynein cargo inh, CHOP inhibitor)
